The values that follow come from ChEMBL document CHEMBL1129566 (J Med Chem, 1996).

Molecules are shown by their SMILES. pIC50: −log10 of the molar value. In brackets after ≈: the same amount, converted by molar mass.

In general, MIC refers to the lowest concentration that inhibits growth of the organism. A higher MIC goes with a less susceptible organism. As a reminder, the pIC50 is −log10 of the IC50, conventionally taken in molar units. A higher pIC50 goes with a low IC50.

One assay has as its system Enterococcus faecalis. Put plainly: In vitro minimum inhibitory concentration required to produce antibacterial activity against Enterococcus faecalis ATCC 29212. The assay is classed as functional. In a few lines: (§1)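 Two-fold agar dilution on Mueller-Hinton agar. Overnight broth cultures diluted in fresh broth to […]; 10⁴ CFU/spot applied by inoculating apparatus onto plates with graded drug concentrations. Incubated 18 h at 37 °C; MIC taken as the lowest concentration giving complete growth inhibition.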

In assay [1] the test system is Staphylococcus aureus. Put plainly: In vitro minimum inhibitory concentration required to produce antibacterial activity against Staphylococcus aureus 743 MRSA. The assay is classed as functional. Put shortly:
as §1

A further assay deals with Enterobacter cloacae. Kind of assay: In vitro minimum inhibitory concentration required to produce antibacterial activity against Enterobacter cloacae 908SSI. Type of assay: functional. Put shortly: as §1
Assay [2] deals with Escherichia coli. Kind of assay: In vitro minimum inhibitory concentration required to produce antibacterial activity against Escherichia coli 25922. Type of assay: functional. In a few lines:
as §1

The subject of assay [3] is Streptococcus pneumoniae. Kind of assay: In vitro minimum inhibitory concentration required to produce antibacterial activity against Streptococcus pneumoniae 1/37(pen r). Type of assay: functional. In a few lines: as §1
In a further assay the test system is Citrobacter freundii. Put plainly: In vitro minimum inhibitory concentration required to produce antibacterial activity against Citrobacter freundii 902. The assay is classed as functional. Put shortly: as §1
For assay [4], the system named is Streptococcus pneumoniae. Kind of assay: Minimum inhibitory concentration for antibacterial activity against Streptococcus pneumoniae Q19 (pen s). Type of assay: functional. Put shortly:
as §1

The test system of assay [5] is Staphylococcus aureus. Kind of assay: In vitro minimum inhibitory concentration required to produce antibacterial activity against Staphylococcus aureus 887MSSA. Type of assay: functional. In a few lines: as §1
Assay [6] has as its system Pseudomonas aeruginosa. Kind of assay: (§2) In vitro minimum inhibitory concentration required to produce antibacterial activity against Pseudomonas aeruginosa ATCC 27853. The assay is classed as functional. Put shortly:
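Two-fold agar dilution on Mueller-Hinton agar. Overnight broth cultures diluted in fresh broth, inoculum 10⁴ CFU/spot applied by inoculating apparatus to plates with graded drug concentrations. Plates incubated 18 h at 37 °C. MIC taken as lowest concentration completely inhibiting growth.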

Assay [7] concerns the target Beta-lactamase TEM (Escherichia coli) (UniProt P62593). Put plainly: Rate of hydrolysis in 0.1 M sodium phosphate buffer at pH=7.0 by Beta lactamase (TEM-4). In a few lines: (§3)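 β-Lactamases purified to homogeneity; hydrolysis rate of the cephalosporin substrate measured in 0.1 M sodium phosphate buffer, pH 7.0, by standard methods.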
Assay [8] relates to Staphylococcus epidermidis. Put plainly: Inhibitory concentration against purified beta-Lactam-resistant PBP2 from Staphylococcus epidermidis. The assay is classed as functional. Put shortly:
(§4)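 PBPs purified to homogeneity. IC50 measured by competition with fluorescent dansyl-penicillin or a coumarin analogue probe. Protein-bound fluorescence determined after TCA precipitation, filtration on glass fibre filters and drying, read on a fluorimeter.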

Assay [9] relates to Streptococcus pneumoniae. Put plainly: Inhibitory concentration against purified cephalosporin-resistant PBP2x.505 from Streptococcus pneumoniae. Type of assay: functional. In a few lines:
as §4

Assay [10] deals with Beta-lactamase (Bacillus licheniformis) (UniProt P00808). Put plainly: Rate of hydrolysis in 0.1 M sodium phosphate buffer at pH=7.0 by Beta lactamase (B.l icheniformis 749/C). In a few lines: as §3
In assay [11] the test system is Streptococcus pneumoniae. Kind of assay: Inhibitory concentration against purified PBP2x from Streptococcus pneumoniae. Type of assay: functional. In a few lines:
as §4

The test system of assay [12] is Escherichia coli. Kind of assay: Inhibitory concentration against purified penicillin-binding protein(PBP) 1bgamma of Escherichia coli. Type of assay: functional. In a few lines:
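PBP purified to homogeneity. IC50 from competition with dansyl-penicillin or a coumarin analogue; protein-bound fluorescence recovered by TCA precipitation and glass-fibre filtration, then read by fluorimetry after drying.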

The subject of a further assay is Enterococcus durans. Kind of assay: Inhibitory concentration against purified beta-Lactam resistant PBP5 from Enterococcus durans. Type of assay: functional. In a few lines:
as §4

Assay [13] deals with Beta-lactamase TEM (Escherichia coli) (UniProt P62593). Put plainly: Rate of hydrolysis in 0.1 M sodium phosphate buffer at pH=7.0 by Beta lactamase (TEM-3). In a few lines:
as §3

Assay [14] relates to Streptococcus pneumoniae. Kind of assay: Inhibitory concentration against purified cephalosporin-resistant PBP2x.604 from Streptococcus pneumoniae. The assay is classed as functional. In a few lines:
as §4

The target in assay [15] is T1, Beta-lactamase SHV-1 (Escherichia coli) (UniProt P0AD63).
T1 sequence (whole entry): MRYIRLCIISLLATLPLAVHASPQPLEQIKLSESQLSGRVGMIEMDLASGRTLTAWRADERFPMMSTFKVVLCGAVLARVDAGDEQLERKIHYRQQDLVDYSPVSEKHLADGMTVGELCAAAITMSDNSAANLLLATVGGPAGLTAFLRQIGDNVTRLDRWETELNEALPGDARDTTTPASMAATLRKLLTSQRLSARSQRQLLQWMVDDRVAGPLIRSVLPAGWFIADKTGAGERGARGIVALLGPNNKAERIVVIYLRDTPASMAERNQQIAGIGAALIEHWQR
Put plainly: Rate of hydrolysis in 0.1 M sodium phosphate buffer at pH=7.0 by Beta lactamase (SHV-4). In a few lines:
as §3

Assay [16] addresses T1, Beta-lactamase SHV-1 (Escherichia coli). Kind of assay: Rate of hydrolysis in 0.1 M sodium phosphate buffer at pH=7.0 by Beta lactamase (SHV-2). Put shortly: as §3
Assay [17] has as its target Beta-lactamase (Proteus vulgaris) (UniProt P52664). Kind of assay: Rate of hydrolysis in 0.1 M sodium phosphate buffer at pH=7.0 by Beta lactamase (Proteus vulgaris 1028).
Assay [18] concerns the target Beta-lactamase (Bacillus licheniformis) (UniProt P00808). Kind of assay: Rate of hydrolysis in 0.1 M sodium phosphate buffer at pH=7.0 by Beta lactamase (Bacillus licheniformis 749/C). Put shortly:
as §3

Assay [19] concerns Pseudomonas aeruginosa. The description is as §2. The assay is classed as functional. Put shortly:
as §1
This is another data set of the same source.

Beta-lactamase TEM (Escherichia coli), sequence (P62593 whole entry): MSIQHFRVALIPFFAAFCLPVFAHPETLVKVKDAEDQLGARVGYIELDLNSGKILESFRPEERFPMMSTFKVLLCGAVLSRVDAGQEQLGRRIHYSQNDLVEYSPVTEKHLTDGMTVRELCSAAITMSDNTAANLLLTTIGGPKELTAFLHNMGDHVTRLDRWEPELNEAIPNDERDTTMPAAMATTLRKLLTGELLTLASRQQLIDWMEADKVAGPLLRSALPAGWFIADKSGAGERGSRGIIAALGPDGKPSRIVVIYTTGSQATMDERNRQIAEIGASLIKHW
Beta-lactamase (Bacillus licheniformis), sequence (P00808 whole entry): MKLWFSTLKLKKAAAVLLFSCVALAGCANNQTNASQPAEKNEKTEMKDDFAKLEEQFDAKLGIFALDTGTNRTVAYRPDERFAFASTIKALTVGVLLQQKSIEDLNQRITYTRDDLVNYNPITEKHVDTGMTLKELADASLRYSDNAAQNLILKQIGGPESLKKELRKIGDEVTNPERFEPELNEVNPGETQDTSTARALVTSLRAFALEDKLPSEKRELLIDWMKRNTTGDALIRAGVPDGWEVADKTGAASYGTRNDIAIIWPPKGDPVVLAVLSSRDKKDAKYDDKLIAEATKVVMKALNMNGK
Beta-lactamase (Proteus vulgaris), sequence (P52664 whole entry, looked up): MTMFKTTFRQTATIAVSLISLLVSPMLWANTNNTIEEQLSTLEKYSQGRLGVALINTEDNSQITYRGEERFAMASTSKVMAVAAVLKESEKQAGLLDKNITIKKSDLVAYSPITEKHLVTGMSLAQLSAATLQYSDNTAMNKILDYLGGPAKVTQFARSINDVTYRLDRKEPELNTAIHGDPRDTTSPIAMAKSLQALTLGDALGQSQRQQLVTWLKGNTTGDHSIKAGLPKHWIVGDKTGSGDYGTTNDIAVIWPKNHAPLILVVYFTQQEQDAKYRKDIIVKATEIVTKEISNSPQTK

As to `CC(C)(O/N=C(\C(=O)N[C@@H]1C(=O)N2C(C(=O)[O-])=C(C[n+]3ccccc3)CS[C@H]12)c1csc(N)n1)C(=O)O` [CEFTAZIDIME], the MIC with Enterococcus faecalis was > 32 µg/mL; against Staphylococcus aureus [1], > 32 µg/mL; against Enterobacter cloacae it was 1 µg/mL (≈ 1.83 µM); in the assay on Escherichia coli [2] it was 0.25 µg/mL (≈ 0.457 µM); with Streptococcus pneumoniae [3], 16 µg/mL (≈ 29.3 µM); against Citrobacter freundii, 0.5 µg/mL (≈ 0.915 µM). In addition, the MIC against Streptococcus pneumoniae [4] is 0.25 µg/mL (≈ 0.457 µM); in the assay with Staphylococcus aureus [5] it was 8 µg/mL (≈ 14.6 µM); with Pseudomonas aeruginosa [6], 1 µg/mL (≈ 1.83 µM).
Consider `CO/N=C(\C(=O)N[C@@H]1C(=O)N2C(C(=O)O)=C(CSc3nc(=O)c(O)nn3C)CS[C@H]12)c1csc(N)n1` [CEFTRIAXONE], for which the Activity (M min-1 (M of enzyme)-1) in [7] came to 643; in [10] it was 1890; in [13], 79; in assay [15] (Proteus vulgaris), 3340; in assay [16] it was 2310. The MIC against Enterococcus faecalis was > 32 µg/mL; against Staphylococcus aureus [1], > 32 µg/mL; in the assay on Enterobacter cloacae, 0.5 µg/mL (≈ 0.902 µM); in the assay on Escherichia coli [2], ≤ 0.06 µg/mL; against Streptococcus pneumoniae [3], 2 µg/mL (≈ 3.61 µM); against Citrobacter freundii, 0.25 µg/mL (≈ 0.451 µM). For the same molecule, the MIC was ≤ 0.06 µg/mL in the assay on Streptococcus pneumoniae [4], 4 µg/mL (≈ 7.21 µM) in the assay with Staphylococcus aureus [5] and 16 µg/mL (≈ 28.9 µM) against Pseudomonas aeruginosa [6]. The pIC50 is 3.02 in assay [8]; 5.60 in the assay on Streptococcus pneumoniae [9]; 6.30 in the assay on Streptococcus pneumoniae [11]; 6.54 with Escherichia coli [12]; < 3.30 in the assay with Enterococcus durans; 5.26 in the assay on Streptococcus pneumoniae [14].
`Nc1nc(/C(=N/O)C(=O)N[C@@H]2C(=O)N3C(C(=O)O)=C(/C=C4\CCN(CC(F)(F)F)C4=O)CS[C@H]23)cs1` [RO 25-6833]: the Activity (M min-1 (M of enzyme)-1) amounted to 305 in assay [7]; 461 in [17]; 906 in assay [18]; 14 in [13]; 1390 in assay [15]; 1580 in assay [16]. For the same molecule, the MIC is 1 µg/mL (≈ 1.83 µM) against Enterococcus faecalis; 8 µg/mL (≈ 14.6 µM) against Staphylococcus aureus [1]; 0.5 µg/mL (≈ 0.915 µM) in the assay on Enterobacter cloacae; ≤ 0.06 µg/mL against Escherichia coli [2]; 16 µg/mL (≈ 29.3 µM) in the assay with Pseudomonas aeruginosa [19]; 1 µg/mL (≈ 1.83 µM) in the assay with Streptococcus pneumoniae [3]. Besides, the figures for the MIC against Citrobacter freundii, against Streptococcus pneumoniae [4] and against Staphylococcus aureus [5] were 0.25 µg/mL (≈ 0.457 µM), 0.06 µg/mL (≈ 0.11 µM) and 1 µg/mL (≈ 1.83 µM), respectively. For the same molecule, the pIC50 in assay [8] is 4.60; with Streptococcus pneumoniae [9] it was 6.44; in the assay on Streptococcus pneumoniae [11] it was 6.52; in the assay with Escherichia coli [12] it was 4.52; in the assay on Enterococcus durans, 5.10; in the assay with Streptococcus pneumoniae [14] it was 6.06.
